According to ChEMBL document CHEMBL1817581, “Synthesis, antibacterial evaluation and QSAR studies of 7-[4-(5-aryl-1,3,4-oxadiazole-2-yl)piperazinyl] quinolone derivatives” (2011):

Tests used:
Staphylococcus aureus = assay: Antibacterial activity against Staphylococcus aureus subsp. aureus MTCC 1430 after 24 hrs by NCCLS M7-A6 serial dilution method; format: functional
Outline: (§1)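 Two-fold tube dilution in culture medium; compounds dissolved in DMSO and diluted to final concentrations starting from 10 μg/ml until MIC reached. Incubated 24 h at 30 °C. MIC taken as the lowest concentration completely inhibiting growth, reported as pMIC (negative log of molar MIC). Medium plus DMSO was the negative control, ciprofloxacin the positive control. Run in triplicate.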

Escherichia coli = assay: Antibacterial activity against Escherichia coli MTCC 739 after 24 hrs by NCCLS M7-A6 serial dilution method; format: functional; outline: as §1
Bacillus subtilis = assay: Antibacterial activity against Bacillus subtilis MTCC 2423 after 24 hrs by NCCLS M7-A6 serial dilution method; set-up: unit not given here

CCn1cc(C(=O)O)c(=O)c2cc(F)c(N3CCN(c4nnc(-c5ccccc5)o4)CC3)cc21
-logMIC (Staphylococcus aureus): 2.58
-logMIC (Escherichia coli): 2.65
-logMIC (Bacillus subtilis): 2.58

O=C(O)c1cn(C2CC2)c2cc(N3CCN(c4nnc(-c5cccc([N+](=O)[O-])c5)o4)CC3)c(F)cc2c1=O
-logMIC (Staphylococcus aureus): 2.24
-logMIC (Escherichia coli): 2.17
-logMIC (Bacillus subtilis): 2.28

COc1c(N2CCN(c3nnc(-c4ccc([N+](=O)[O-])cc4)o3)C(C)C2)c(F)cc2c(=O)c(C(=O)O)cn(C3CC3)c12 (stereo unspecified)
-logMIC (Staphylococcus aureus): 3.61
-logMIC (Escherichia coli): 3.24
-logMIC (Bacillus subtilis): 3.11

CCn1cc(C(=O)O)c(=O)c2cc(F)c(N3CCN(c4nnc(-c5ccc([N+](=O)[O-])c([N+](=O)[O-])c5)o4)CC3)cc21
-logMIC (Staphylococcus aureus): 3.24
-logMIC (Escherichia coli): 3.63
-logMIC (Bacillus subtilis): 3.87

COc1ccc(-c2nnc(N3CCN(c4cc5c(cc4F)c(=O)c(C(=O)O)cn5C4CC4)CC3)o2)cc1
-logMIC (Staphylococcus aureus): 3.12
-logMIC (Escherichia coli): 3.2
-logMIC (Bacillus subtilis): 3.09

COc1ccc(-c2nnc(N3CCN(c4c(F)cc5c(=O)c(C(=O)O)cn(C6CC6)c5c4OC)CC3C)o2)cc1OC (stereo unspecified)
-logMIC (Staphylococcus aureus): 3.36
-logMIC (Escherichia coli): 3.27
-logMIC (Bacillus subtilis): 3.27

CCn1cc(C(=O)O)c(=O)c2cc(F)c(N3CCN(c4nnc(-c5ccccc5Cl)o4)CC3)cc21
-logMIC (Staphylococcus aureus): 3.21
-logMIC (Escherichia coli): 3.6
-logMIC (Bacillus subtilis): 3.21

O=C(O)c1cn(C2CC2)c2cc(N3CCN(c4nnc(-c5ccccc5)o4)CC3)c(F)cc2c1=O
-logMIC (Staphylococcus aureus): 3.26
-logMIC (Escherichia coli): 3.22
-logMIC (Bacillus subtilis): 3.87

COc1c(N2CCN(c3nnc(-c4cccc([N+](=O)[O-])c4)o3)C(C)C2)c(F)cc2c(=O)c(C(=O)O)cn(C3CC3)c12 (stereo unspecified)
-logMIC (Staphylococcus aureus): 3.25
-logMIC (Escherichia coli): 3.55
-logMIC (Bacillus subtilis): 3.55

CCn1cc(C(=O)O)c(=O)c2cc(F)c(N3CCN(c4nnc(-c5ccc([N+](=O)[O-])cc5)o4)CC3)cc21
-logMIC (Staphylococcus aureus): 3.63
-logMIC (Escherichia coli): 3.24
-logMIC (Bacillus subtilis): 3.63

O=C(O)c1cn(C2CC2)c2cc(N3CCN(c4nnc(-c5ccc([N+](=O)[O-])c([N+](=O)[O-])c5)o4)CC3)c(F)cc2c1=O
-logMIC (Staphylococcus aureus): 2.95
-logMIC (Escherichia coli): 3.65
-logMIC (Bacillus subtilis): 3.25

COc1ccc(-c2nnc(N3CCN(c4c(F)cc5c(=O)c(C(=O)O)cn(C6CC6)c5c4OC)CC3C)o2)cc1 (stereo unspecified)
-logMIC (Staphylococcus aureus): 3.17
-logMIC (Escherichia coli): 3.07
-logMIC (Bacillus subtilis): 3.09

CCn1cc(C(=O)O)c(=O)c2cc(F)c(N3CCN(c4nnc(-c5ccc(OC)c(OC)c5)o4)CC3)cc21
-logMIC (Staphylococcus aureus): 2.43
-logMIC (Escherichia coli): 2.68
-logMIC (Bacillus subtilis): 2.43

O=C(O)c1cn(C2CC2)c2cc(N3CCN(c4nnc(-c5ccccc5Cl)o4)CC3)c(F)cc2c1=O
-logMIC (Staphylococcus aureus): 2.43
-logMIC (Escherichia coli): 2.43
-logMIC (Bacillus subtilis): 2.38

COc1c(N2CCN(c3nnc(-c4ccccc4)o3)C(C)C2)c(F)cc2c(=O)c(C(=O)O)cn(C3CC3)c12 (stereo unspecified)
-logMIC (Staphylococcus aureus): 3.62
-logMIC (Escherichia coli): 2.94
-logMIC (Bacillus subtilis): 3.54

CCn1cc(C(=O)O)c(=O)c2cc(F)c(N3CCN(c4nnc(-c5cccc([N+](=O)[O-])c5)o4)CC3)cc21
-logMIC (Staphylococcus aureus): 2.84
-logMIC (Escherichia coli): 2.69
-logMIC (Bacillus subtilis): 2.84

O=C(O)c1cn(C2CC2)c2cc(N3CCN(c4nnc(-c5ccc([N+](=O)[O-])cc5)o4)CC3)c(F)cc2c1=O
-logMIC (Staphylococcus aureus): 2.63
-logMIC (Escherichia coli): 2.32
-logMIC (Bacillus subtilis): 2.32

COc1c(N2CCN(c3nnc(-c4ccc([N+](=O)[O-])c([N+](=O)[O-])c4)o3)C(C)C2)c(F)cc2c(=O)c(C(=O)O)cn(C3CC3)c12 (stereo unspecified)
-logMIC (Staphylococcus aureus): 2.64
-logMIC (Escherichia coli): 3.66
-logMIC (Bacillus subtilis): 2.96

CCn1cc(C(=O)O)c(=O)c2cc(F)c(N3CCN(c4nnc(-c5ccc(OC)cc5)o4)CC3)cc21
-logMIC (Staphylococcus aureus): 3.2
-logMIC (Escherichia coli): 3.5
-logMIC (Bacillus subtilis): 3.2

COc1ccc(-c2nnc(N3CCN(c4cc5c(cc4F)c(=O)c(C(=O)O)cn5C4CC4)CC3)o2)cc1OC
-logMIC (Staphylococcus aureus): 2.91
-logMIC (Escherichia coli): 2.67
-logMIC (Bacillus subtilis): 2.67

COc1c(N2CCN(c3nnc(-c4ccccc4Cl)o3)C(C)C2)c(F)cc2c(=O)c(C(=O)O)cn(C3CC3)c12 (stereo unspecified)
-logMIC (Staphylococcus aureus): 3.24
-logMIC (Escherichia coli): 3.17
-logMIC (Bacillus subtilis): 3.24

O=C(O)c1cn(C2CC2)c2cc(N3CCNCC3)c(F)cc2c1=O [CIPROFLOXACIN]
-logMIC (Staphylococcus aureus): 3.16
-logMIC (Escherichia coli): 3.52
-logMIC (Bacillus subtilis): 3.16
